Test results reported in ChEMBL document CHEMBL4680221, “Discovery of pyrazole derivatives as cellular active inhibitors of histone lysine specific demethylase 5B (KDM5B/JARID1B)” (Eur J Med Chem, 2020).
Calls of active or inactive are those of the source. The calls are words filed in the database; no cut-off is given here.

Tests used:
[1] = molecular target: T1, Lysine-specific demethylase 5B (Homo sapiens, UniProt Q9UGL1); assay: Inhibition of KDM5B in human MKN-45 cells assessed as increase in H3K4me2 accumulation measured after 5 days by Hoechst 33342 staining based immunofluorescence assay; assay type: cell-based; details: time 5.0 day
T1 sequence (Q9UGL1 whole entry): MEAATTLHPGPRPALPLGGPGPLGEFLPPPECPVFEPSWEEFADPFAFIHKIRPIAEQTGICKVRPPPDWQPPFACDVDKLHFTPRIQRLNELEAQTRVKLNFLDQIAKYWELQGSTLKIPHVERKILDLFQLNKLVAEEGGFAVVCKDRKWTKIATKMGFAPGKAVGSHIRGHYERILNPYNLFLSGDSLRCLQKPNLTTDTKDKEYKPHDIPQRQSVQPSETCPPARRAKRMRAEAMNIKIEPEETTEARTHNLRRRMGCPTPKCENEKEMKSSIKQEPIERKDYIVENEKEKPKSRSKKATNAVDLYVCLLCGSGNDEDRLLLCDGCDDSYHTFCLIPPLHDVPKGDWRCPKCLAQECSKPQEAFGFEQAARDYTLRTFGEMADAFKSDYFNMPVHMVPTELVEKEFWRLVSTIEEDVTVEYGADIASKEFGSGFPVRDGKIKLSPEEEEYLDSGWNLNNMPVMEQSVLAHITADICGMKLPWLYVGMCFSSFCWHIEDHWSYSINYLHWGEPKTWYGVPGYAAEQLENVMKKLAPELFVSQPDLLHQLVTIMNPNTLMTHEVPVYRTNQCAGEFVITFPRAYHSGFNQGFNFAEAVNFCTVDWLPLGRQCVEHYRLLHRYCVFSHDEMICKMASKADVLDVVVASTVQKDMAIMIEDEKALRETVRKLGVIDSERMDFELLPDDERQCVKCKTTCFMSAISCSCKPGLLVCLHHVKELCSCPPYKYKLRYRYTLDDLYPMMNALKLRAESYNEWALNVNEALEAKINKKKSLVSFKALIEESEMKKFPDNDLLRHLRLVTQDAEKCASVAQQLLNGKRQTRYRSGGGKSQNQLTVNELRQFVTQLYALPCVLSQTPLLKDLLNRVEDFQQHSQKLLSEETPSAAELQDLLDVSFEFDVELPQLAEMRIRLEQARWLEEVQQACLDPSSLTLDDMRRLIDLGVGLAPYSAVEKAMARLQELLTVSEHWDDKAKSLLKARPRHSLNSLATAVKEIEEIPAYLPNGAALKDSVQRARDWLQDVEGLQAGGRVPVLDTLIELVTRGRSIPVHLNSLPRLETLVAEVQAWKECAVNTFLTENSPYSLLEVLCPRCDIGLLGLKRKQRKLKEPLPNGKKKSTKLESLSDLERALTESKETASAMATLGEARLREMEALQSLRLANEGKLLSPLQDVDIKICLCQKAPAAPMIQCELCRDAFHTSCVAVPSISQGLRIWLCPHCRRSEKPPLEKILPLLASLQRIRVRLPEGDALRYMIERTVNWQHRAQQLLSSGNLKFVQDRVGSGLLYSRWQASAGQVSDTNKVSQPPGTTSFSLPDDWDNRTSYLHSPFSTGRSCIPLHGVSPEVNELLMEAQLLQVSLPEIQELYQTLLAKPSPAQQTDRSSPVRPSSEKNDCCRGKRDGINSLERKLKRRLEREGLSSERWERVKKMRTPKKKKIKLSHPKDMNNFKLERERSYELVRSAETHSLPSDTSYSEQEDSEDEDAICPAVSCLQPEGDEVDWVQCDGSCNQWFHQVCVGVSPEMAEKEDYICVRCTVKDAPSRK
Method in brief: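 MKN45 cells were seeded and left 24 h, then treated for 5 days. Cells were fixed in 4% paraformaldehyde, permeabilised with 0.1% Triton X-100 for 20 min and blocked with 5% BSA for 1 h. H3K4me2 or H3K4me3 primary antibody was applied at 4°C overnight, followed by Alexa Fluor 488 secondary and Hoechst 33342 (5 µg/mL) nuclear stain. Signal was quantified by high content imaging; three independent experiments.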

[2] = molecular target: Lysine-specific demethylase 5C (Homo sapiens, UniProt P41229); assay: Inhibition of KDM5C (unknown origin) at 0.01 uM relative to control
Sequence of Lysine-specific demethylase 5C (P41229 whole entry): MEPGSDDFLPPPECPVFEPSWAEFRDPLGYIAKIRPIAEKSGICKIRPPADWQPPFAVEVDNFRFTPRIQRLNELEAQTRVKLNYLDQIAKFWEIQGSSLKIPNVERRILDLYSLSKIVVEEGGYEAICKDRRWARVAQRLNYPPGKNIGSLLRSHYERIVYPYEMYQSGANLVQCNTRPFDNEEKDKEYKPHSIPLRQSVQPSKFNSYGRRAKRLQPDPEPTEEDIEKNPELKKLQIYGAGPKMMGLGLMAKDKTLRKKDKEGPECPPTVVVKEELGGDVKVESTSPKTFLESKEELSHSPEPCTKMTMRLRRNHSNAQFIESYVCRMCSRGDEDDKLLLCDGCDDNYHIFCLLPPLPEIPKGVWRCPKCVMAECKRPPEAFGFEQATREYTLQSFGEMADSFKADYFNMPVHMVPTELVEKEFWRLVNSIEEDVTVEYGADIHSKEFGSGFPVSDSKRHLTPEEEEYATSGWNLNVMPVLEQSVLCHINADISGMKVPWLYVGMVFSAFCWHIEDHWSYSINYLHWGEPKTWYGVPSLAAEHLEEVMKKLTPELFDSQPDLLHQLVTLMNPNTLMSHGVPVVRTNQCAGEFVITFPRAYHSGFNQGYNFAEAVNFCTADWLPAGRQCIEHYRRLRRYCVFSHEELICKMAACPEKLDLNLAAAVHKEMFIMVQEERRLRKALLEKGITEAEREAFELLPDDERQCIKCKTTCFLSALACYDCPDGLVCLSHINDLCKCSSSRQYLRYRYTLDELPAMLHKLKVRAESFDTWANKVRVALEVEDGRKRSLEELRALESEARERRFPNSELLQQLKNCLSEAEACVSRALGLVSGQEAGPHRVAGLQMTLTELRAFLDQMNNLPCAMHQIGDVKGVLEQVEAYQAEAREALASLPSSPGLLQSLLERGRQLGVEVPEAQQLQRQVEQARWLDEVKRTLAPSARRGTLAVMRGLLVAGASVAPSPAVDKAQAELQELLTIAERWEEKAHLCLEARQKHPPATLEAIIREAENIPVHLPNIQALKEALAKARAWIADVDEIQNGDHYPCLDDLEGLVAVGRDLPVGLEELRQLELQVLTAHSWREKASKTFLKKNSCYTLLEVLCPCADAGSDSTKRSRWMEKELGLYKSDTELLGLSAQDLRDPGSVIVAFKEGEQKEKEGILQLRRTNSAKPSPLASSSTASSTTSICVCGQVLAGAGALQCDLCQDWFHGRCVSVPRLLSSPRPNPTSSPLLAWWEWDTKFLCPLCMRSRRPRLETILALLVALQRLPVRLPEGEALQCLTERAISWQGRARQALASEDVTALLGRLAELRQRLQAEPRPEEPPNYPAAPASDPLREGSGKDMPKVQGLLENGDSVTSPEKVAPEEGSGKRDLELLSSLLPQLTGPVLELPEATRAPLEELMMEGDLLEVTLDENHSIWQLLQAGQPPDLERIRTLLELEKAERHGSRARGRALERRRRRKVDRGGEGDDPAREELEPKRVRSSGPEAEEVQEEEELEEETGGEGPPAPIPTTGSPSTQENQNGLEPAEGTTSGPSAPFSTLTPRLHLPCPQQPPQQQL

MKN-45 [3] = assay: Antimigratory activity in human MKN-45 cells measured after 24 hrs by transwell assay; assay type: functional, cell-based
[4] = molecular target: T2, Lysine-specific demethylase 4C (Homo sapiens) (UniProt Q9H3R0); assay: Inhibition of KDM4C (unknown origin) at 0.01 uM relative to control
T2 sequence (whole entry): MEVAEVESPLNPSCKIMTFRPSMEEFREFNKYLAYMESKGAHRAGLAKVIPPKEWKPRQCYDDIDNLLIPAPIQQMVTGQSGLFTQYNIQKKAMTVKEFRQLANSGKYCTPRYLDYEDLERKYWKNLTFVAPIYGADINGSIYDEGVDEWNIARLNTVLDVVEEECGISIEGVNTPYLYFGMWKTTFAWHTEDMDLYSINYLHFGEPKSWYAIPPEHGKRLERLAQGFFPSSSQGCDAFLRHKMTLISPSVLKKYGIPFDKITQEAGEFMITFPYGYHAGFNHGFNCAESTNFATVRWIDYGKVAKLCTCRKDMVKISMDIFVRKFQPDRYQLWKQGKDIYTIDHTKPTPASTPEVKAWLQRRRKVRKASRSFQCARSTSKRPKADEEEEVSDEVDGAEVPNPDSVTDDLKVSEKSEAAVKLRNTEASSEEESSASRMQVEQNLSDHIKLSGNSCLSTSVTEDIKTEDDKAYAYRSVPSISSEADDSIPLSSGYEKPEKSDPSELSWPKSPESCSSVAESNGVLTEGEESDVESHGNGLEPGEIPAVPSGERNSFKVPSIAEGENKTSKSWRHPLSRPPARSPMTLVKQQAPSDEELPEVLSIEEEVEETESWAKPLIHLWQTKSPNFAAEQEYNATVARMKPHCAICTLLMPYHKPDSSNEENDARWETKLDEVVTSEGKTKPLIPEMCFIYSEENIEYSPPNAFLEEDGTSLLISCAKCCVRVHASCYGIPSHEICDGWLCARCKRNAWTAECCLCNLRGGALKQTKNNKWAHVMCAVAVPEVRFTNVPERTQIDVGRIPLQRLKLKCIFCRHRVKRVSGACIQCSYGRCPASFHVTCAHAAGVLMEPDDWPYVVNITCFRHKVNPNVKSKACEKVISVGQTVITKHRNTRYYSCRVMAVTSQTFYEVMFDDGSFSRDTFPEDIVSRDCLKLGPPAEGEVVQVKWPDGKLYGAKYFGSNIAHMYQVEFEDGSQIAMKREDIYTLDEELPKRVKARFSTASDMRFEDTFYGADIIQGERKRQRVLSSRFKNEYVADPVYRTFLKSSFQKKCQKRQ

[5] = molecular target: T3, Lysine-specific demethylase 4A (Homo sapiens) (UniProt O75164); assay: Inhibition of KDM4A (unknown origin) at 1 uM relative to control
T3 sequence (whole entry): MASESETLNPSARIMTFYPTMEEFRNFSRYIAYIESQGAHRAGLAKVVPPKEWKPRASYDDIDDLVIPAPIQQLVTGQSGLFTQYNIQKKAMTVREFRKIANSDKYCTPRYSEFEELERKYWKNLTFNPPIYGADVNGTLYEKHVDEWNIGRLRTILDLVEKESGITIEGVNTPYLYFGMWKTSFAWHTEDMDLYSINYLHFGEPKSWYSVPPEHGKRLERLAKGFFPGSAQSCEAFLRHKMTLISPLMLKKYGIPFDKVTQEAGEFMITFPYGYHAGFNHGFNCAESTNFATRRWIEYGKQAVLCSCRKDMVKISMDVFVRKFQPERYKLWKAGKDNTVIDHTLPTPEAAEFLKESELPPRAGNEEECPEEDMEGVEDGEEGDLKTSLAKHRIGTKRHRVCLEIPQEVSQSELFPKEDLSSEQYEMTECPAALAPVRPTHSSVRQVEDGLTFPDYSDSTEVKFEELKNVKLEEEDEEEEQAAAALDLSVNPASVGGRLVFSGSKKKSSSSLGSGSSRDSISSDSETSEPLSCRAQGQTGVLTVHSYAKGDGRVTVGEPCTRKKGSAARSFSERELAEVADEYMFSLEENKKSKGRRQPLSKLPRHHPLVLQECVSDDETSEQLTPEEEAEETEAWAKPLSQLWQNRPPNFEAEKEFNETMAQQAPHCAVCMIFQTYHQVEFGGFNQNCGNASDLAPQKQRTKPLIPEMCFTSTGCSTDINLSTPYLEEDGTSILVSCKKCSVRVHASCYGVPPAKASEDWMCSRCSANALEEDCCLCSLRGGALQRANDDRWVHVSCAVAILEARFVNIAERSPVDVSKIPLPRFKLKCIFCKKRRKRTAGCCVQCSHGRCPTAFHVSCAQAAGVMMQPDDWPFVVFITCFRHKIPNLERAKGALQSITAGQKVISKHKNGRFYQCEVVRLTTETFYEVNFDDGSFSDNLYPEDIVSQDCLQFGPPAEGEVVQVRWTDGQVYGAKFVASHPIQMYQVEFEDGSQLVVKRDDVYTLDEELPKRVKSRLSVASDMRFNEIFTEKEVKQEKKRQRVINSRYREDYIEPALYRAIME

MKN-45 [6] = assay: Inhibition of KDM6 in human MKN-45 cells assessed as increase in H3K27me2 accumulation at 0.5 to 20 uM measured after 5 days by Western blot analysis; assay type: cell-based; details: dose 0.5-20 µM, time 5.0 day
Method in brief: (§1)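 MKN45 cells were treated for 5 days and lysed in RIPA buffer. About 30 µg protein was run on 10% SDS-PAGE and transferred to 0.2 µm nitrocellulose, then blocked with 5% milk in PBS for 2 h. Blots were probed for histone methylation marks with histone 3 as loading control and detected by ECL.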

[7] = molecular target: T1, Lysine-specific demethylase 5B; assay: Inhibition of KDM5B in human MKN-45 cells assessed as increase in H3K4me1 accumulation at 0.5 to 20 uM measured after 5 days by Western blot analysis; assay type: cell-based; details: dose 0.5-20 µM, time 5.0 day; method in brief: as §1
MKN-45 [8] = assay: Inhibition of KDM4 in human MKN-45 cells assessed as increase in H3K9me2 accumulation at 0.5 to 20 uM measured after 5 days by Western blot analysis; assay type: cell-based; details: dose 0.5-20 µM, time 5.0 day; method in brief: as §1
MKN-45 [9] = assay: Antiproliferative activity against human MKN-45 cells assessed as reduction in cell proliferation measured after 4 days by MTS assay; assay type: functional, cell-based; details: MKN-45, 96 h
Method in brief: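 MKN45 cells were seeded at 3×10^3 cells per well and treated for 4 or 6 days, as indicated. Proliferation was read by MTS assay and IC50 derived. Three independent experiments, mean ± SD.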

- inhibition [1]: Dose-dependent effect
- inhibition [2]: 16.4%
- inhibition [4]: 3.52%
- inhibition [5]: 56.2%
- inhibition [7]: inactive
- IC50 (MKN-45 [9]): 26.7 µM
SMILES: COc1ccc(-n2cc(C(=O)NCC(C)(C)N3CCOCC3)c(-c3ccccc3)n2)cc1
- Activity (MKN-45 [3]): Dose-dependent effect
- inhibition (MKN-45 [6]): inactive
- inhibition (MKN-45 [8]): inactive
